Active and inactive are the calls of the source. No cut-off for these calls is given here.
Key:
Type in all cases: functional
SF-295 = experiment: Antiproliferative activity against human SF-295 cells assessed as growth inhibition incubated for 72 hrs by MTT assay
TK-10 = experiment: Antiproliferative activity against human TK-10 cells assessed as growth inhibition incubated for 72 hrs by MTT assay
CCRF-CEM [1] = experiment: Induction of cell cycle arrest in human CCRF-CEM cells assessed as reduction in accumulation of cells at S phase at 1 uM incubated for 24 hrs by PI staining based flow cytometry analysis
Outline: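 Seeding in 6-well plates, 2 mL medium: A549 5×10^4, CCRF-CEM 2.5×10^5, VL51 2.0×10^5. 24 h treatment, A549 detached with trypsin-EDTA. Cells fixed in 70% ice-cold ethanol, PI-labelled, analysed by flow cytometry. Mean of two independent experiments.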

IGROV-1 = experiment: Antiproliferative activity against human IGROV-1 cells assessed as growth inhibition incubated for 72 hrs by MTT assay
CCRF-CEM [2] = experiment: Antiproliferative activity against human CCRF-CEM cells assessed as growth inhibition incubated for 72 hrs by MTT assay
UACC-257 = experiment: Antiproliferative activity against human UACC-257 cells assessed as growth inhibition incubated for 72 hrs by assay
SK-MEL-28 = experiment: Antiproliferative activity against human SK-MEL-28 cells assessed as growth inhibition incubated for 72 hrs by MTT assay
OVCAR-4 = experiment: Antiproliferative activity against human OVCAR-4 cells assessed as growth inhibition incubated for 72 hrs by MTT assay
SK-MEL-2 = experiment: Antiproliferative activity against human SK-MEL-2 cells assessed as growth inhibition incubated for 72 hrs by MTT assay

Structure (SMILES) | GI50 (SF-295) | GI50 (TK-10) | Activity (CCRF-CEM [1]) | GI50 (IGROV-1) | GI50 (CCRF-CEM [2]) | GI50 (UACC-257) | GI50 (SK-MEL-28) | GI50 (OVCAR-4) | GI50 (SK-MEL-2)
COc1ccc(Cn2cc3c(c2-c2cc(OC)c(OC)c(OC)c2)CCCc2cnoc2-3)cc1N | 500 nM | 96600 nM | Active | 1560 nM | 440 nM | 580 nM | 2930 nM | – | –
COc1ccc(Cn2cc3c(c2-c2cc(OC)c(OC)c(OC)c2)CCCc2cnoc2-3)cc1 | 510 nM | – | Active | 560 nM | 410 nM | – | – | 4970 nM | 1610 nM
